In brackets after ≈: the same amount, converted by molar mass.
Tests used:
[1] = tested on: Clostridioides difficile; assay: Antibacterial activity against Clostridium difficile 8282 incubated for 46 hrs in anaerobic condition by CLSI-based broth microdilution assay; format: functional
[2] = tested on: Clostridioides difficile; assay: Antibacterial activity against Clostridium difficile ATCC 700057 incubated for 46 hrs in anaerobic condition by CLSI-based broth microdilution assay; format: functional
[3] = tested on: Mycobacterium tuberculosis; assay: Antimycobacterial activity against recombinant Mycobacterium tuberculosis H37Rv expressed in green fluorescence protein by measuring increase in fluorescence after 10 days in presence of middlebrook 7H9/OADC medium by GFP reporter gene assay; format: functional; conditions: 240 h, time 10 day
[4] = tested on: Clostridioides difficile; assay: Antibacterial activity against Clostridium difficile ATCC 43255 incubated for 46 hrs in anaerobic condition by CLSI-based broth microdilution assay; format: functional
[5] = tested on: Clostridioides difficile; assay: Antibacterial activity against Clostridium difficile BAA-1805 incubated for 46 hrs in anaerobic condition by CLSI-based broth microdilution assay; format: functional
[6] = tested on: Clostridioides difficile; assay: Antibacterial activity against Clostridium difficile ATCC 9689 incubated for 46 hrs in anaerobic condition by CLSI-based broth microdilution assay; format: functional; conditions: ATCC 9689 = DSM 1296
[7] = tested on: Clostridioides difficile; assay: Antibacterial activity against Clostridium difficile 8260 incubated for 46 hrs in anaerobic condition by CLSI-based broth microdilution assay; format: functional
[8] = tested on: Clostridioides difficile; assay: Antibacterial activity against Clostridium difficile 8264 incubated for 46 hrs in anaerobic condition by CLSI-based broth microdilution assay; format: functional
[9] = tested on: Staphylococcus aureus; assay: Antibacterial activity against Staphylococcus aureus ATCC 29213 incubated overnight by broth dilution method; format: functional
In short: (§1)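 Strains pre-grown overnight at 37 °C on Mueller Hinton II agar; CLSI broth dilution, inoculum about 7.5 × 10^5 CFU/well. Compounds taken from 1.0 mg/mL stocks in 50 % methanol/H2O, diluted in H2O as 2-fold series. Plates held at 37 °C overnight; MIC read visually as lowest concentration with no growth.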

[10] = tested on: Bacillus subtilis; assay: Antibacterial activity against Bacillus subtilis DSM3256 incubated overnight by broth dilution method; format: functional; in short: as §1
[11] = tested on: Clostridioides difficile; assay: Antibacterial activity against Clostridium difficile 5680 incubated for 46 hrs in anaerobic condition by CLSI-based broth microdilution assay; format: functional
[12] = tested on: Clostridioides difficile; assay: Antibacterial activity against Clostridium difficile BAA-1875 incubated for 46 hrs in anaerobic condition by CLSI-based broth microdilution assay; format: functional
[13] = tested on: Clostridioides difficile; assay: Antibacterial activity against Clostridium difficile 8290 incubated for 46 hrs in anaerobic condition by CLSI-based broth microdilution assay; format: functional
[14] = Aqueous solubility of the compound in phosphate buffer at pH 7 after 5 hrs by UHPLC analysis; format: physicochemical
In short: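 Solid added to 1.0 mL pH 7 phosphate buffer containing 50 µg/mL caffeine internal standard until saturated. Stirred 5 h at room temperature, passed through a 0.22 µm filter, then run on C18 UHPLC with a water/MeCN + 0.1 % HCOOH gradient. Analyte/IS peak-area ratio was converted to concentration using a linear calibration from MeOH standards at 50–500 µg/mL.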

SMILES | MIC [1] [µg/mL] | MIC [2] [µg/mL] | MIC90 [3] [µg/mL] | MIC [4] [µg/mL] | MIC [5] [µg/mL] | MIC [6] [µg/mL] | MIC [7] [µg/mL] | MIC [8] [µg/mL] | MIC [9] [µg/mL] | MIC [10] [µg/mL] | MIC [11] [µg/mL] | MIC [12] [µg/mL] | MIC [13] [µg/mL] | solubility at 5 h [14] [µg/mL]
CCc1c(Cl)c(OCC(=O)N2CCN(c3cc4c(cc3F)c(=O)c(C(=O)O)cn4C3CC3)CC2)c(Cl)c(O)c1C(=O)O[C@@H]1[C@@H](O)[C@@H](OC)[C@@H](OC/C2=C\C=C\C[C@H](O)/C(C)=C/[C@H](CC)[C@@H](O[C@@H]3OC(C)(C)[C@@H](OC(=O)C(C)C)[C@H](O)[C@@H]3O)/C(C)=C/C(C)=C/C[C@@H]([C@@H](C)O)OC2=O)O[C@H]1C | 0.03 (≈ 0.021 µM) | 0.06 (≈ 0.042 µM) | 1 | 0.03 (≈ 0.021 µM) | 0.12 (≈ 0.084 µM) | ≤ 0.015 | 0.03 (≈ 0.021 µM) | 0.12 (≈ 0.084 µM) | > 64 | 32 (≈ 22.4 µM) | 0.12 (≈ 0.084 µM) | 0.06 (≈ 0.042 µM) | 0.12 (≈ 0.084 µM) | –
CCc1c(Cl)c(OCCOCCOCCOCCOCCOCCOC)c(Cl)c(OCCOCCOCCOCCOCCOCCOC)c1C(=O)O[C@@H]1[C@@H](O)[C@@H](OC)[C@@H](OC/C2=C\C=C\C[C@H](O)/C(C)=C/[C@H](CC)[C@@H](O[C@@H]3OC(C)(C)[C@@H](OC(=O)C(C)C)[C@H](O)[C@@H]3O)/C(C)=C/C(C)=C/C[C@@H]([C@@H](C)O)OC2=O)O[C@H]1C | – | – | – | – | – | – | – | – | – | – | – | – | – | 504 (≈ 312 µM)
CO[C@H]1/C=C/O[C@@]2(C)Oc3c(C)c(O)c4c(O)c(c(/C=N/N5CCN(C)CC5)c(O)c4c3C2=O)NC(=O)/C(C)=C\C=C\[C@H](C)[C@H](O)[C@@H](C)[C@@H](O)[C@@H](C)[C@H](OC(C)=O)[C@@H]1C [RIFAMPIN] | > 16 | ≤ 0.015 | – | ≤ 0.015 | ≤ 0.015 | ≤ 0.015 | > 16 | ≤ 0.015 | 0.008 (≈ 0.00972 µM) | 0.25 (≈ 0.304 µM) | ≤ 0.015 | ≤ 0.015 | ≤ 0.015 | –
CCc1c(Cl)c(Oc2nncnn2)c(Cl)c(Oc2nncnn2)c1C(=O)O[C@@H]1[C@@H](O)[C@@H](OC)[C@@H](OC/C2=C\C=C\C[C@H](O)/C(C)=C/[C@H](CC)[C@@H](O[C@@H]3OC(C)(C)[C@@H](OC(=O)C(C)C)[C@H](O)[C@@H]3O)/C(C)=C/C(C)=C/C[C@@H]([C@@H](C)O)OC2=O)O[C@H]1C | 0.06 (≈ 0.0493 µM) | 0.06 (≈ 0.0493 µM) | – | 0.12 (≈ 0.0985 µM) | 0.25 (≈ 0.205 µM) | 0.03 (≈ 0.0246 µM) | 0.12 (≈ 0.0985 µM) | 0.25 (≈ 0.205 µM) | – | – | 0.5 (≈ 0.41 µM) | 0.25 (≈ 0.205 µM) | 0.12 (≈ 0.0985 µM) | –
CCc1c(Cl)c(OCCCn2cc(CCN3CCC(N)CC3)nn2)c(Cl)c(OCCCn2cc(CCN3CCC(N)CC3)nn2)c1C(=O)O[C@@H]1[C@@H](O)[C@@H](OC)[C@@H](OC/C2=C\C=C\C[C@H](O)/C(C)=C/[C@H](CC)[C@@H](O[C@@H]3OC(C)(C)[C@@H](OC(=O)C(C)C)[C@H](O)[C@@H]3O)/C(C)=C/C(C)=C/C[C@@H]([C@@H](C)O)OC2=O)O[C@H]1C | > 16 | > 16 | 16 | > 16 | > 16 | > 16 | > 16 | > 16 | > 64 | 8 (≈ 5.23 µM) | > 16 | > 16 | > 16 | 451 (≈ 295 µM)
CCc1c(Cl)c(OCCCn2cc(COCCOCCOCCOCCOCCC(=O)O)nn2)c(Cl)c(O)c1C(=O)O[C@@H]1[C@@H](O)[C@@H](OC)[C@@H](OC/C2=C\C=C\C[C@H](O)/C(C)=C/[C@H](CC)[C@@H](O[C@@H]3OC(C)(C)[C@@H](OC(=O)C(C)C)[C@H](O)[C@@H]3O)/C(C)=C/C(C)=C/C[C@@H]([C@@H](C)O)OC2=O)O[C@H]1C | – | – | – | – | – | – | – | – | – | – | – | – | – | > 2000
CCOC(=O)COc1c(Cl)c(O)c(C(=O)O[C@@H]2[C@@H](O)[C@@H](OC)[C@@H](OC/C3=C\C=C\C[C@H](O)/C(C)=C/[C@H](CC)[C@@H](O[C@@H]4OC(C)(C)[C@@H](OC(=O)C(C)C)[C@H](O)[C@@H]4O)/C(C)=C/C(C)=C/C[C@@H]([C@@H](C)O)OC3=O)O[C@H]2C)c(CC)c1Cl | 8 (≈ 6.99 µM) | 8 (≈ 6.99 µM) | 2 | > 16 | > 16 | 2 (≈ 1.75 µM) | 16 (≈ 14 µM) | > 16 | 16 (≈ 14 µM) | 32 (≈ 28 µM) | > 16 | 8 (≈ 6.99 µM) | 16 (≈ 14 µM) | –

— ChEMBL document CHEMBL4665898, “Semisynthetic Analogs of the Antibiotic Fidaxomicin-Design, Synthesis, and Biological Evaluation” (ACS Med Chem Lett, 2020)
